Source: paper PMC4027032 (Journal of the American Chemical Society, 2011)

What was measured:
[1] = molecular target: human cathepsin B in DU145 lysates (Homo sapiens, UniProt P07858); assay: Cathepsin B activity in DU145 cell lysates, Z-Arg-Arg-AMC; format: biochemical; details: 1 alone; DU145 lysate
In short: (§1)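 Cathepsin B activity was measured in DU145 or hBMSC cell lysates with fluorogenic Z-Arg-Arg-AMC at 100 μM, run in the dark or after the test compound was irradiated for 10 min with a 250 W tungsten halogen lamp (>395 nm, H2O filter). Activity was plotted against log[inhibitor] and fit to a sigmoidal curve to give IC50, with 100% set by the no-inhibitor control.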

human cathepsin B = human cathepsin B (Homo sapiens, UniProt P07858); assay: Cathepsin B inhibition, fluorogenic substrate Z-Arg-Arg-AMC; format: biochemical; details: 1 alone; acetate buffer pH 6.0, cat B 8 nM, 1% DMSO
In short: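 Human cathepsin B at 8 nM in 0.4 M acetate buffer (pH 6.0, 4 mM EDTA, 8 mM DTT, final 1% DMSO), with Z-Arg-Arg-AMC at 100 μM. Reactions were run in the dark or after 10 min irradiation of the test compound (250 W tungsten halogen lamp, >395 nm, H2O filter). IC50 came from a sigmoidal fit of activity versus log[inhibitor], with 100% set by the no-inhibitor control.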

[2] = molecular target: human cathepsin B in hBMSC lysates (Homo sapiens, UniProt P07858); assay: Cathepsin B activity in hBMSC lysates, Z-Arg-Arg-AMC; format: biochemical; details: 1 alone; hBMSC lysate
In short: as §1

papain = molecular target: T1, papain (Carica papaya, UniProt P00784); assay: Papain inhibition, chromogenic substrate BAPNA; format: biochemical; details: inhibitor 1 alone; papain 650 nM, phosphate buffer pH 6.5, 11% DMSO
T1 sequence (P00784 134-345): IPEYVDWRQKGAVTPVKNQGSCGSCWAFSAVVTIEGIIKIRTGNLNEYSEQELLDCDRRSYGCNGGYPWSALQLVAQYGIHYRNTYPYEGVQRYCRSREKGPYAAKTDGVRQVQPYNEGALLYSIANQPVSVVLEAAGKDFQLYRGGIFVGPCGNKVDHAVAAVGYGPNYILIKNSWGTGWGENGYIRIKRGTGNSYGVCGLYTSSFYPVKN

human cathepsin L = human cathepsin L (Homo sapiens, UniProt P07711); assay: Cathepsin L inhibition, fluorogenic substrate Z-Phe-Arg-AMC; format: biochemical; details: 1 alone; acetate buffer pH 5.5, cat L 20 nM, 1% DMSO
In short: (§2)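 Human cathepsin K or L at 20 nM in 0.4 M acetate buffer (pH 5.5, 4 mM EDTA, 8 mM DTT, final 1% DMSO). Substrates at 100 μM were Z-Gly-Pro-Arg-AMC for K and Z-Phe-Arg-AMC for L. Reactions were run in the dark or after 10 min irradiation (250 W tungsten halogen lamp, >395 nm, H2O filter). IC50 came from a sigmoidal fit versus log[inhibitor], with 100% set by the no-inhibitor control.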

human cathepsin K = molecular target: T2, human cathepsin K (Homo sapiens, UniProt P43235); assay: Cathepsin K inhibition, fluorogenic substrate Z-Gly-Pro-Arg-AMC; format: biochemical; details: 1 alone; acetate buffer pH 5.5, cat K 20 nM, 1% DMSO
T2 sequence (P43235 115-329): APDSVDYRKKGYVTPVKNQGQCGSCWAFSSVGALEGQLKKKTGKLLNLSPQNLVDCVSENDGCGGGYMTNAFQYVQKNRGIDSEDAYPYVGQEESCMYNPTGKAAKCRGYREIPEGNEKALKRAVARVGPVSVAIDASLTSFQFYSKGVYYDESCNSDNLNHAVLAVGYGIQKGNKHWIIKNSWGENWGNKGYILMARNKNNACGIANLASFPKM
In short: as §2

[3] = λirr = 400 nm; cited from earlier work

Chain of human cathepsin L (P07711 114-333): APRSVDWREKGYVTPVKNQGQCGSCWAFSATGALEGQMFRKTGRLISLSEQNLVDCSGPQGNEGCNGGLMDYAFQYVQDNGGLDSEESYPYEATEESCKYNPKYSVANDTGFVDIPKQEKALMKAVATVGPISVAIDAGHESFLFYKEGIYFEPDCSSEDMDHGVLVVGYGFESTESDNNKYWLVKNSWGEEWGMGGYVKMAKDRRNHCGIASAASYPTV

SMILES | IC50 [1] [µM] | IC50 (human cathepsin B) [µM] | IC50 [2] [µM] | IC50 (papain) [nM] | IC50 (human cathepsin L) [µM] | IC50 (human cathepsin K) [µM] | overall photoaquation quantum yield ΦR→P [3]
CC(=O)N[C@@H](Cc1ccccc1)C(=O)NCC#N [compound 1, Ac-Phe-NHCH2CN, reference compound] | 182 | 133 | 183 | 638 | 72 | 12 | –
CC#N.CC#N.[Cl-].[Cl-].[Ru+2].c1ccc(-c2ccccn2)nc1.c1ccc(-c2ccccn2)nc1 [cis-[Ru(bpy)2(MeCN)2]Cl2] | – | – | – | – | – | – | 0.21
